Assays:
Histone deacetylase 8 = target: T1, Histone deacetylase 8 (Homo sapiens, UniProt Q9BY41); assay: Inhibition of human HDAC8 using Z-L-Lys(epsilon-trifluoroacetyl)-AMC as substrate measured after 90 mins by fluorescence assay
T1 sequence (Q9BY41 whole entry): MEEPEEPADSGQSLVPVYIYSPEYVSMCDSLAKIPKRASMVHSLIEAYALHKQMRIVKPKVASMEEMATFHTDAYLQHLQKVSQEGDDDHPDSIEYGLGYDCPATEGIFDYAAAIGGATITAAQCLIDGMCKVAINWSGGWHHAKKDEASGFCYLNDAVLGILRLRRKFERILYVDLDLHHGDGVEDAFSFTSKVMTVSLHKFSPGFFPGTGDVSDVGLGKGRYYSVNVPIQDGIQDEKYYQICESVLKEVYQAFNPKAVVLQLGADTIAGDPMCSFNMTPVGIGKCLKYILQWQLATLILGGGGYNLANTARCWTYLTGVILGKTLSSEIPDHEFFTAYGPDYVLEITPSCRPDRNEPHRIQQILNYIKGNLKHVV

Homo sapiens = species: Homo sapiens; assay: Selectivity index, ratio of IC50 for recombinant full length human C-terminal FLAG/His-tagged HDAC1 expressed in baculovirus infected sf9 cells to IC50 for full length human recombinant N-terminal GST-tagged HDAC6 expressed in baculovirus infected sf9 cells
Summary of the method: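 Ratio of isolated-enzyme IC50 values. HDAC1, HDAC6 and HDAC8 IC50s were each the mean ± SD of three independent experiments.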

CAL-27 [1] = assay: Potentiation of 1 uM cisplatin-induced cytotoxicity against human CAL27 cells assessed as decrease in cell viability by measuring combination index at 700 uM preincubated for 48 hrs followed by cisplatin treatment measured after 72 hrs by MTT assay; format: functional
Summary of the method: (§1)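 HDAC inhibitor was added 48 h before cisplatin, then cells were exposed to cisplatin for 72 h and viability was read by MTT assay. Combination index was computed by the Chou–Talalay method: CI > 1 is antagonism, CI = 1 additive, CI < 0.9 synergism. Points with fraction affected below 0.20 were flagged.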

CAL-27 [2] = assay: Potentiation of 2 uM cisplatin-induced cytotoxicity against human CAL27 cells assessed as decrease in cell viability by measuring combination index at 500 uM preincubated for 48 hrs followed by cisplatin treatment measured after 72 hrs by MTT assay; format: functional; settings: in the assay text read “at 500 nM” for “at 500 uM”; summary of the method: as §1
[3] = target: T2, Histone deacetylase 1/6 (Homo sapiens) (UniProt Q13547+Q9UBN7); assay: Inhibition of HDAC1/HDAC6 in human Cal27CisR cells assessed as potentiation of 5 uM cisplatin-induced cytotoxicity by measuring combination index at 800 uM preincubated for 48 hrs followed by cisplatin treatment measured after 72 hrs by MTT assay; format: cell-based
T2 sequence (Q13547 whole entry, looked up): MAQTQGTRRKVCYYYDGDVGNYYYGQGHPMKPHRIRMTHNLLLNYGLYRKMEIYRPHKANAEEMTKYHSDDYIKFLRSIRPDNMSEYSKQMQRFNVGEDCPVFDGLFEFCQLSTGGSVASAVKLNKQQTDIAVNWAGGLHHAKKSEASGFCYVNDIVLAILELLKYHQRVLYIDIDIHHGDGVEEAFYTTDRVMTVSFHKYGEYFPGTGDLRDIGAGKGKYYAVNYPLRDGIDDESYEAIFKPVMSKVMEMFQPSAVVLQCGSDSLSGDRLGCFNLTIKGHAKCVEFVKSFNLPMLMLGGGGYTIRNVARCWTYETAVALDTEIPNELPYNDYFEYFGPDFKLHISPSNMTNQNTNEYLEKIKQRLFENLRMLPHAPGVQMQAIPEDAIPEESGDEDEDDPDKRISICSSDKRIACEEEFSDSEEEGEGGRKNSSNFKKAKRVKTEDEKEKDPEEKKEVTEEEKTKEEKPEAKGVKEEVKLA
T2 sequence (Q9UBN7 whole entry, looked up): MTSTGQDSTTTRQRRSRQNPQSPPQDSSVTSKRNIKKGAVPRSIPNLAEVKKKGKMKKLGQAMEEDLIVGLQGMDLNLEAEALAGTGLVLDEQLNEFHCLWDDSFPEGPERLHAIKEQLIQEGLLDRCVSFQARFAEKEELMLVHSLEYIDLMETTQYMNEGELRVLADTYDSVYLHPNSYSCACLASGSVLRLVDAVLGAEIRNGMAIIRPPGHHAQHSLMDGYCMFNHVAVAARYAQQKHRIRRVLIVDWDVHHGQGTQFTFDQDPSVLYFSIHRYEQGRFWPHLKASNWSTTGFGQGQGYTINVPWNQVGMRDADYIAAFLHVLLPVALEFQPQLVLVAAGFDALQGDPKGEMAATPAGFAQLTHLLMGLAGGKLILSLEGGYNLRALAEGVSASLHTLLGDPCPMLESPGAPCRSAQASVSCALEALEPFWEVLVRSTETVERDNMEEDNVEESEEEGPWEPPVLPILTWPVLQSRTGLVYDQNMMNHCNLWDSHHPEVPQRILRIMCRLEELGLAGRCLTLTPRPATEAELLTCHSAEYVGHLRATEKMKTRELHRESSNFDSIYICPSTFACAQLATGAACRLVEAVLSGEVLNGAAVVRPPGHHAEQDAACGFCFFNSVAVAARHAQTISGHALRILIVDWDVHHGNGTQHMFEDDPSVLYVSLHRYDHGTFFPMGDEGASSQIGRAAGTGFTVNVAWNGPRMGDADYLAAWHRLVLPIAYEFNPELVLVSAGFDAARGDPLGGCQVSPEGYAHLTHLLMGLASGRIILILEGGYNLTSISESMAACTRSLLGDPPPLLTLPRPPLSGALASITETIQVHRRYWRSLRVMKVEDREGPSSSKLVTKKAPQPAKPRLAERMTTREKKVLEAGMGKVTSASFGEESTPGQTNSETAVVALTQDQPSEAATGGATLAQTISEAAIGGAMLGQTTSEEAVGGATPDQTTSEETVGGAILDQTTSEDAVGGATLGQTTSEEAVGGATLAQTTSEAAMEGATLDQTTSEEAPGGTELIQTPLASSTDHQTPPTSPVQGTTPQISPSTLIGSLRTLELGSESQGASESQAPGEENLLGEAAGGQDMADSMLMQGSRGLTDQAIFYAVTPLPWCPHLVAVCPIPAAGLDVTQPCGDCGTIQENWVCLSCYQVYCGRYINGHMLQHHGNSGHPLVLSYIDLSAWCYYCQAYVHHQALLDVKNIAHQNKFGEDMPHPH
Summary of the method: (§2)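 Cal27 and cisplatin-resistant Cal27CisR cells were preincubated with the HDAC inhibitor for 48 h, then given cisplatin in combination. Viability was read by MTT after 72 h. The combination index was computed by the Chou–Talalay method: CI > 1 is antagonism, CI = 1 is additive, and CI < 0.9 is synergism. Points with fraction affected below 0.20 were flagged.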

[4] = target: T2, Histone deacetylase 1/6 (Homo sapiens); assay: Inhibition of HDAC1/HDAC6 in human Cal27CisR cells assessed as potentiation of cisplatin-induced cytotoxicity by measuring fold reduction in cisplatin IC50 at 0.5 uM preincubated for 48 hrs followed by cisplatin treatment measured after 72 hrs by MTT assay relative to cisplatin alone; format: cell-based
Summary of the method: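 Cal27CisR cells were pretreated 48 h with 0.5 μM inhibitor, then exposed to increasing cisplatin concentrations for 72 h, with IC50 by MTT. The shift factor is the IC50 of cisplatin alone divided by the IC50 of the combination. Data are mean ± SEM of pooled independent experiments (at least three), each in triplicate, and significance was tested by t test (p < 0.05).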

CAL-27 [5] = assay: Potentiation of 0.316 uM cisplatin-induced cytotoxicity against human CAL27 cells assessed as decrease in cell viability by measuring combination index at 700 uM preincubated for 48 hrs followed by cisplatin treatment measured after 72 hrs by MTT assay; format: functional; settings: in the assay text read “at 700 nM” for “at 700 uM”; summary of the method: as §2
CAL-27 [6] = assay: Potentiation of 2 uM cisplatin-induced cytotoxicity against human CAL27 cells assessed as decrease in cell viability by measuring combination index at 300 uM preincubated for 48 hrs followed by cisplatin treatment measured after 72 hrs by MTT assay; format: functional; settings: in the assay text read “at 300 nM” for “at 300 uM”; summary of the method: as §1
CAL-27 [7] = assay: Potentiation of 2 uM cisplatin-induced cytotoxicity against human CAL27 cells assessed as decrease in cell viability by measuring combination index at 400 uM preincubated for 48 hrs followed by cisplatin treatment measured after 72 hrs by MTT assay; format: functional; settings: in the assay text read “at 400 nM” for “at 400 uM”; summary of the method: as §1
CAL-27 [8] = assay: Potentiation of 0.5 uM cisplatin-induced cytotoxicity against human CAL27 cells assessed as decrease in cell viability by measuring combination index at 300 uM preincubated for 48 hrs followed by cisplatin treatment measured after 72 hrs by MTT assay; format: functional; settings: in the assay text read “at 300 nM” for “at 300 uM”; summary of the method: as §2
CAL-27 [9] = assay: Potentiation of 0.316 uM cisplatin-induced cytotoxicity against human CAL27 cells assessed as decrease in cell viability by measuring combination index at 300 uM preincubated for 48 hrs followed by cisplatin treatment measured after 72 hrs by MTT assay; format: functional; settings: in the assay text read “at 300 nM” for “at 300 uM”; summary of the method: as §2
[10] = target: T2, Histone deacetylase 1/6 (Homo sapiens); assay: Inhibition of HDAC1/HDAC6 in human Cal27CisR cells assessed as potentiation of 3.16 uM cisplatin-induced cytotoxicity by measuring combination index at 200 uM preincubated for 48 hrs followed by cisplatin treatment measured after 72 hrs by MTT assay; format: cell-based
Summary of the method: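 Cal27CisR cells preincubated 48 h with the HDAC inhibitor, then exposed to cisplatin for 72 h. Viability read by MTT. Combination index calculated by the Chou–Talalay method: CI > 1 antagonism, CI = 1 additive, CI < 0.9 synergism. Points with fraction affected below 0.20 are flagged. Values are the mean of three experiments.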

[11] = target: T2, Histone deacetylase 1/6 (Homo sapiens); assay: Inhibition of HDAC1/HDAC6 in human Cal27CisR cells assessed as potentiation of cisplatin-induced apoptosis at 0.5 uM preincubated for 48 hrs followed by cisplatin treatment for 6 hrs measured after 24 hrs by propidium iodide dye-based flow cytometry (reference value: 20.3%); format: cell-based; parameters: scale not given: the % may be the effect or the level left
[12] = target: T2, Histone deacetylase 1/6 (Homo sapiens); assay: Inhibition of HDAC1/HDAC6 in human Cal27CisR cells assessed as potentiation of 5 uM cisplatin-induced cytotoxicity by measuring combination index at 200 nM preincubated for 48 hrs followed by cisplatin treatment measured after 72 hrs by MTT assay
[13] = target: T2, Histone deacetylase 1/6 (Homo sapiens); assay: Inhibition of HDAC1/HDAC6 in human Cal27CisR cells assessed as potentiation of 20 uM cisplatin-induced cytotoxicity by measuring combination index at 100 nM preincubated for 48 hrs followed by cisplatin treatment measured after 72 hrs by MTT assay
[14] = target: T2, Histone deacetylase 1/6 (Homo sapiens); assay: Inhibition of HDAC1/HDAC6 in human Cal27CisR cells assessed as potentiation of 20 uM cisplatin-induced cytotoxicity by measuring combination index at 400 nM preincubated for 48 hrs followed by cisplatin treatment measured after 72 hrs by MTT assay

| IC50 (Histone deacetylase 8) | Activity [11] | Structure (SMILES) | Ratio IC50 (Homo sapiens) | CI (CAL-27 [1]) | CI (CAL-27 [2]) | CI [3] | fold change (FC) [4] | CI (CAL-27 [5]) | CI (CAL-27 [6]) | CI (CAL-27 [7]) | CI (CAL-27 [8]) | CI (CAL-27 [9]) | CI [10] | CI [12] | CI [13] | CI [14] |
| --- | --- | --- | --- | --- | --- | --- | --- | --- | --- | --- | --- | --- | --- | --- | --- | --- |
| 1.08 µM |  | COc1cc(NC(=O)NOCCCCCC(=O)NO)c2ncccc2c1 | < 15 | 0.63 | 0.49 | 0.37 |  |  |  |  |  |  |  |  |  |  |
| 1.22 µM | 59.7% | COc1cc(NC(=O)NOCCCCCC(=O)NO)c2nccc(C)c2c1 | < 15 | 0.43 | 0.27 | 0.23 | 8.2 | 0.68 | 0.31 | 0.27 | <0.2 | <0.2 | < 0.2 | < 0.2 | 0.73 | 0.28 |
| 1.54 µM | 59.7% | COc1cc(NC(=O)NOCCCCCC(=O)NO)c2nc(OC)cc(C)c2c1 | 15 | 0.61 | 0.42 | 0.26 | 11.2 | 0.82 | 0.38 | 0.38 | <0.2 | <0.2 | 0.87 | 0.38 | 0.34 | 0.16 |

— ChEMBL document CHEMBL4014350, “Alkoxyurea-Based Histone Deacetylase Inhibitors Increase Cisplatin Potency in Chemoresistant Cancer Cell Lines” (J Med Chem, 2017)
